# ChEMBL document CHEMBL5058577, “EUbOPEN Chemogenomics Library 2 (Multiplex)” (2022)
# Tested on: U2OS
# Assay: Multiplex assay against U2OS
# Format: toxicity, cell-based
# Details: human
# How it was run: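 Values for tubulin, mitochondrial-mass and membrane-permeability phenotypes are per cents of cells with healthy nuclei. These cells were identified by CellPathfinder machine-learning gating of live cells that had been stained at seeding with Hoechst33342, BioTracker Green Microtubule Cytoskeleton Dye, MitoTracker Red and Annexin V Alexa Fluor 680 and imaged on a CQ1 microscope at 37°C and 5% CO2 after compound addition. The gating first set Hoechst high-intensity objects apart from normal cells, then split normal cells into healthy, pyknosed or fragmented nuclei, and pyknosed cells into mitotic or apoptotic.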
# [1] = 12 h, 1 µM, compound concentration 1 uM, replicate 1
# [2] = 12 h, 1 µM, compound concentration 1 uM, replicate 2
# [3] = 12 h, 10 µM, compound concentration 10 uM, replicate 1
# [4] = 12 h, 10 µM, compound concentration 10 uM, replicate 2
# [5] = 24 h, 1 µM, compound concentration 1 uM, replicate 1
# [6] = 24 h, 1 µM, compound concentration 1 uM, replicate 2
# [7] = 24 h, 10 µM, compound concentration 10 uM, replicate 1
# [8] = 24 h, 10 µM, compound concentration 10 uM, replicate 2
# [9] = 48 h, 1 µM, compound concentration 1 uM, replicate 1
# [10] = 48 h, 1 µM, compound concentration 1 uM, replicate 2
# [11] = 48 h, 10 µM, compound concentration 10 uM, replicate 1
# [12] = 48 h, 10 µM, compound concentration 10 uM, replicate 2
compound,measurement,setting,value
CC[C@H]1OC(=O)[C@H](C)[C@@H](O[C@H]2C[C@@](C)(OC)[C@@H](O)[C@H](C)O2)[C@H](C)[C@@H](O[C@@H]2O[C@H](C)C[C@H](N(C)C)[C@H]2O)[C@@]2(C)CC(C)=C(O2)[C@H](C)[C@@H](O)[C@]1(C)O,Population Apoptotic (%),[1],50%
same,Population Fragmented Nuclei (%),[1],19%
same,Population Healthy Nuclei (%),[1],63%
same,Population Hoechst High Intensity Objects (%),[1],3%
same,Population Membrane Permeable-Phenotype (%),[1],33%
same,Population Mitochondria Different-Phenotype (%),[1],23%
same,Population Mitotic Cells (%),[1],50%
same,Population Normal (%),[1],96%
same,Population Pyknosed Nuclei (%),[1],17%
same,Population Tubulin-Different-Phenotype (%),[1],25%
same,Total Cell Count,[1],226
same,Population Apoptotic (%),[2],84%
same,Population Fragmented Nuclei (%),[2],23%
same,Population Healthy Nuclei (%),[2],62%
same,Population Hoechst High Intensity Objects (%),[2],1%
same,Population Membrane Permeable-Phenotype (%),[2],21%
same,Population Mitochondria Different-Phenotype (%),[2],14%
same,Population Mitotic Cells (%),[2],15%
same,Population Normal (%),[2],98%
same,Population Pyknosed Nuclei (%),[2],14%
same,Population Tubulin-Different-Phenotype (%),[2],14%
same,Total Cell Count,[2],91
same,Population Apoptotic (%),[3],65%
same,Population Fragmented Nuclei (%),[3],34%
same,Population Healthy Nuclei (%),[3],40%
same,Population Hoechst High Intensity Objects (%),[3],7%
same,Population Membrane Permeable-Phenotype (%),[3],82%
same,Population Mitochondria Different-Phenotype (%),[3],63%
same,Population Mitotic Cells (%),[3],34%
same,Population Normal (%),[3],92%
same,Population Pyknosed Nuclei (%),[3],25%
same,Population Tubulin-Different-Phenotype (%),[3],89%
same,Total Cell Count,[3],223
same,Population Apoptotic (%),[4],73%
same,Population Fragmented Nuclei (%),[4],21%
same,Population Healthy Nuclei (%),[4],47%
same,Population Hoechst High Intensity Objects (%),[4],4%
same,Population Membrane Permeable-Phenotype (%),[4],72%
same,Population Mitochondria Different-Phenotype (%),[4],81%
same,Population Mitotic Cells (%),[4],26%
same,Population Normal (%),[4],95%
same,Population Pyknosed Nuclei (%),[4],31%
same,Population Tubulin-Different-Phenotype (%),[4],96%
same,Total Cell Count,[4],128
same,Population Apoptotic (%),[5],65%
same,Population Fragmented Nuclei (%),[5],20%
same,Population Healthy Nuclei (%),[5],63%
same,Population Hoechst High Intensity Objects (%),[5],4%
same,Population Membrane Permeable-Phenotype (%),[5],20%
same,Population Mitochondria Different-Phenotype (%),[5],15%
same,Population Mitotic Cells (%),[5],35%
same,Population Normal (%),[5],95%
same,Population Pyknosed Nuclei (%),[5],16%
same,Population Tubulin-Different-Phenotype (%),[5],17%
same,Total Cell Count,[5],256
same,Population Apoptotic (%),[6],72%
same,Population Fragmented Nuclei (%),[6],19%
same,Population Healthy Nuclei (%),[6],64%
same,Population Hoechst High Intensity Objects (%),[6],5%
same,Population Membrane Permeable-Phenotype (%),[6],14%
same,Population Mitochondria Different-Phenotype (%),[6],14%
same,Population Mitotic Cells (%),[6],27%
same,Population Normal (%),[6],94%
same,Population Tubulin-Different-Phenotype (%),[6],10%
same,Total Cell Count,[6],115
same,Population Apoptotic (%),[7],67%
same,Population Fragmented Nuclei (%),[7],33%
same,Population Healthy Nuclei (%),[7],36%
same,Population Hoechst High Intensity Objects (%),[7],5%
same,Population Membrane Permeable-Phenotype (%),[7],56%
same,Population Mitochondria Different-Phenotype (%),[7],65%
same,Population Mitotic Cells (%),[7],32%
same,Population Normal (%),[7],94%
same,Population Pyknosed Nuclei (%),[7],29%
same,Population Tubulin-Different-Phenotype (%),[7],76%
same,Total Cell Count,[7],210
same,Population Apoptotic (%),[8],82%
same,Population Fragmented Nuclei (%),[8],24%
same,Population Healthy Nuclei (%),[8],45%
same,Population Hoechst High Intensity Objects (%),[8],4%
same,Population Membrane Permeable-Phenotype (%),[8],75%
same,Population Mitochondria Different-Phenotype (%),[8],86%
same,Population Mitotic Cells (%),[8],17%
same,Population Normal (%),[8],95%
same,Population Pyknosed Nuclei (%),[8],30%
same,Population Tubulin-Different-Phenotype (%),[8],88%
same,Total Cell Count,[8],121
same,Population Apoptotic (%),[9],67%
same,Population Fragmented Nuclei (%),[9],19%
same,Population Healthy Nuclei (%),[9],54%
same,Population Hoechst High Intensity Objects (%),[9],9%
same,Population Membrane Permeable-Phenotype (%),[9],13%
same,Population Mitochondria Different-Phenotype (%),[9],8%
same,Population Mitotic Cells (%),[9],32%
same,Population Normal (%),[9],91%
same,Population Pyknosed Nuclei (%),[9],26%
same,Population Tubulin-Different-Phenotype (%),[9],11%
same,Total Cell Count,[9],300
same,Population Apoptotic (%),[10],78%
same,Population Fragmented Nuclei (%),[10],32%
same,Population Healthy Nuclei (%),[10],58%
same,Population Hoechst High Intensity Objects (%),[10],2%
same,Population Membrane Permeable-Phenotype (%),[10],12%
same,Population Mitochondria Different-Phenotype (%),[10],12%
same,Population Mitotic Cells (%),[10],21%
same,Population Normal (%),[10],97%
same,Population Pyknosed Nuclei (%),[10],9%
same,Population Tubulin-Different-Phenotype (%),[10],7%
same,Total Cell Count,[10],147
same,Population Apoptotic (%),[11],85%
same,Population Fragmented Nuclei (%),[11],37%
same,Population Healthy Nuclei (%),[11],31%
same,Population Hoechst High Intensity Objects (%),[11],7%
same,Population Membrane Permeable-Phenotype (%),[11],58%
same,Population Mitochondria Different-Phenotype (%),[11],55%
same,Population Mitotic Cells (%),[11],14%
same,Population Normal (%),[11],92%
same,Population Pyknosed Nuclei (%),[11],31%
same,Population Tubulin-Different-Phenotype (%),[11],63%
same,Total Cell Count,[11],236
same,Population Apoptotic (%),[12],83%
same,Population Fragmented Nuclei (%),[12],20%
same,Population Healthy Nuclei (%),[12],42%
same,Population Hoechst High Intensity Objects (%),[12],9%
same,Population Membrane Permeable-Phenotype (%),[12],62%
same,Population Mitochondria Different-Phenotype (%),[12],81%
same,Population Mitotic Cells (%),[12],16%
same,Population Normal (%),[12],90%
same,Population Pyknosed Nuclei (%),[12],36%
same,Population Tubulin-Different-Phenotype (%),[12],88%
same,Total Cell Count,[12],112
CN1CCN(c2nc3cc(C(F)(F)F)ccc3n3cccc23)CC1.O=C(O)/C=C\C(=O)O.O=C(O)/C=C\C(=O)O,Population Apoptotic (%),[1],77%
same,Population Fragmented Nuclei (%),[1],17%
same,Population Healthy Nuclei (%),[1],75%
same,Population Hoechst High Intensity Objects (%),[1],1%
same,Population Membrane Permeable-Phenotype (%),[1],4%
same,Population Mitochondria Different-Phenotype (%),[1],0%
same,Population Mitotic Cells (%),[1],22%
same,Population Normal (%),[1],98%
same,Population Pyknosed Nuclei (%),[1],6%
same,Population Tubulin-Different-Phenotype (%),[1],1%
same,Total Cell Count,[1],266
same,Population Apoptotic (%),[2],100%
same,Population Fragmented Nuclei (%),[2],18%
same,Population Healthy Nuclei (%),[2],73%
same,Population Hoechst High Intensity Objects (%),[2],0%
same,Population Membrane Permeable-Phenotype (%),[2],8%
same,Population Mitochondria Different-Phenotype (%),[2],2%
same,Population Mitotic Cells (%),[2],0%
same,Population Normal (%),[2],99%
same,Population Pyknosed Nuclei (%),[2],8%
same,Population Tubulin-Different-Phenotype (%),[2],3%
same,Total Cell Count,[2],111
same,Population Apoptotic (%),[3],66%
same,Population Fragmented Nuclei (%),[3],31%
same,Population Healthy Nuclei (%),[3],53%
same,Population Hoechst High Intensity Objects (%),[3],1%
same,Population Membrane Permeable-Phenotype (%),[3],18%
same,Population Mitochondria Different-Phenotype (%),[3],45%
same,Population Mitotic Cells (%),[3],33%
same,Population Normal (%),[3],98%
same,Population Pyknosed Nuclei (%),[3],15%
same,Population Tubulin-Different-Phenotype (%),[3],19%
same,Total Cell Count,[3],218
same,Population Apoptotic (%),[4],88%
same,Population Fragmented Nuclei (%),[4],25%
same,Population Healthy Nuclei (%),[4],68%
same,Population Hoechst High Intensity Objects (%),[4],2%
same,Population Membrane Permeable-Phenotype (%),[4],13%
same,Population Mitochondria Different-Phenotype (%),[4],41%
same,Population Mitotic Cells (%),[4],11%
same,Population Normal (%),[4],97%
same,Population Pyknosed Nuclei (%),[4],6%
same,Population Tubulin-Different-Phenotype (%),[4],21%
same,Total Cell Count,[4],135
same,Population Apoptotic (%),[5],85%
same,Population Fragmented Nuclei (%),[5],17%
same,Population Healthy Nuclei (%),[5],73%
same,Population Hoechst High Intensity Objects (%),[5],2%
same,Population Membrane Permeable-Phenotype (%),[5],5%
same,Population Mitochondria Different-Phenotype (%),[5],1%
same,Population Mitotic Cells (%),[5],14%
same,Population Normal (%),[5],97%
same,Population Pyknosed Nuclei (%),[5],9%
same,Population Tubulin-Different-Phenotype (%),[5],3%
same,Total Cell Count,[5],300
same,Population Apoptotic (%),[6],92%
same,Population Fragmented Nuclei (%),[6],13%
same,Population Healthy Nuclei (%),[6],77%
same,Population Hoechst High Intensity Objects (%),[6],0%
same,Population Membrane Permeable-Phenotype (%),[6],8%
same,Population Mitochondria Different-Phenotype (%),[6],4%
same,Population Mitotic Cells (%),[6],7%
same,Population Normal (%),[6],99%
same,Population Tubulin-Different-Phenotype (%),[6],4%
same,Total Cell Count,[6],136
same,Population Apoptotic (%),[7],76%
same,Population Fragmented Nuclei (%),[7],31%
same,Population Healthy Nuclei (%),[7],57%
same,Population Hoechst High Intensity Objects (%),[7],3%
same,Population Membrane Permeable-Phenotype (%),[7],16%
same,Population Mitochondria Different-Phenotype (%),[7],41%
same,Population Mitotic Cells (%),[7],24%
same,Population Normal (%),[7],96%
same,Population Pyknosed Nuclei (%),[7],10%
same,Population Tubulin-Different-Phenotype (%),[7],14%
same,Total Cell Count,[7],244
same,Population Apoptotic (%),[8],78%
same,Population Fragmented Nuclei (%),[8],19%
same,Population Healthy Nuclei (%),[8],71%
same,Population Membrane Permeable-Phenotype (%),[8],17%
same,Population Mitochondria Different-Phenotype (%),[8],36%
same,Population Mitotic Cells (%),[8],21%
same,Population Pyknosed Nuclei (%),[8],9%
same,Population Tubulin-Different-Phenotype (%),[8],16%
same,Total Cell Count,[8],156
same,Population Apoptotic (%),[9],87%
same,Population Fragmented Nuclei (%),[9],14%
same,Population Healthy Nuclei (%),[9],77%
same,Population Hoechst High Intensity Objects (%),[9],2%
same,Population Membrane Permeable-Phenotype (%),[9],4%
same,Population Mitochondria Different-Phenotype (%),[9],0%
same,Population Mitotic Cells (%),[9],12%
same,Population Normal (%),[9],97%
same,Population Pyknosed Nuclei (%),[9],7%
same,Population Tubulin-Different-Phenotype (%),[9],2%
same,Total Cell Count,[9],447
same,Population Apoptotic (%),[10],85%
same,Population Fragmented Nuclei (%),[10],17%
same,Population Healthy Nuclei (%),[10],75%
same,Population Hoechst High Intensity Objects (%),[10],1%
same,Population Membrane Permeable-Phenotype (%),[10],6%
same,Population Mitochondria Different-Phenotype (%),[10],5%
same,Population Mitotic Cells (%),[10],14%
same,Population Normal (%),[10],98%
same,Population Tubulin-Different-Phenotype (%),[10],3%
same,Total Cell Count,[10],187
same,Population Apoptotic (%),[11],78%
same,Population Fragmented Nuclei (%),[11],31%
same,Population Healthy Nuclei (%),[11],52%
same,Population Hoechst High Intensity Objects (%),[11],4%
same,Population Membrane Permeable-Phenotype (%),[11],16%
same,Population Mitochondria Different-Phenotype (%),[11],17%
same,Population Mitotic Cells (%),[11],21%
same,Population Normal (%),[11],95%
same,Population Pyknosed Nuclei (%),[11],16%
same,Population Tubulin-Different-Phenotype (%),[11],12%
same,Total Cell Count,[11],299
same,Population Apoptotic (%),[12],81%
same,Population Fragmented Nuclei (%),[12],21%
same,Population Healthy Nuclei (%),[12],67%
same,Population Hoechst High Intensity Objects (%),[12],3%
same,Population Membrane Permeable-Phenotype (%),[12],10%
same,Population Mitochondria Different-Phenotype (%),[12],16%
same,Population Mitotic Cells (%),[12],18%
same,Population Normal (%),[12],96%
same,Population Pyknosed Nuclei (%),[12],11%
same,Population Tubulin-Different-Phenotype (%),[12],9%
same,Total Cell Count,[12],202
